Reference: ChEMBL document CHEMBL1142321, “Selection of a respiratory syncytial virus fusion inhibitor clinical candidate. 2. Discovery of a morpholinopropylaminobenzimidazole derivative (TMC353121)” (J Med Chem, 2008)

Key:
[1] = system: Respiratory syncytial virus; experiment: Inhibition of RSV by MTT assay; type: functional, organism-based; details: human respiratory syncytial virus
Outline: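 HeLaM epithelial-like cells infected with RSV with or without a range of compound concentrations; viability read by MTT after 1 week incubation. OD measured spectrophotometrically and pEC50 derived. Virus, cell and cytotoxicity controls on every plate, reference compounds in every test; runs failing control criteria rejected.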

[2] = Cytotoxicity against human HeLaM cells by MTT assay; type: functional, M-HeLa
[3] = Half life in Sprague-Dawley rat lung; type: ADME, organism-based

**Q.** With `Cc1cccc(NCc2ccc3nc(NC4CCN(CCO)CC4)n(Cc4nc(C)ccc4O)c3c2)c1` as the compound, how does the EC50 [1] read?
**A.** 1.58 nM

**Q.** What about the pCC50 [2] of the same compound?
**A.** 4.4

**Q.** And the half-life [3]?
**A.** 67.7 h

**Q.** Which EC50 [1] does the source give for `Cc1cc(C)cc(N(CCCC(N)=O)Cc2ccc3nc(NCCCN4CCOCC4)n(Cc4nc(C)ccc4O)c3c2)c1` here?
**A.** 0.251 nM

**Q.** What about the pCC50 [2] of the same compound?
**A.** 4.7

**Q.** And the half-life [3]?
**A.** 10.4 h

**Q.** What does the source list for `Cc1ccc(O)c(Cn2c(NC3CCN(C)CC3)nc3ccc(CN(C)c4ccccc4)cc32)n1`?
**A.** EC50 [1]: 39.8 nM; pCC50 [2]: 5.2

**Q.** What does the source list for `Cc1cc(C)cc(NCc2ccc3nc(NC4CCN(C)CC4)n(Cc4nc(C)ccc4O)c3c2)c1`?
**A.** EC50 [1]: 2.51 nM; pCC50 [2]: 4.3

**Q.** For `Cc1cccc(CCc2ccc3nc(NC4CCN(C)CC4)n(Cc4nc(C)ccc4O)c3c2)c1`, which EC50 [1] is on record?
**A.** 20 nM

**Q.** And the pCC50 [2]?
**A.** 5.9

**Q.** For `Cc1cc(C)cc(NCc2ccc3nc(NC4CCN(CCO)CC4)n(Cc4nc(C)ccc4O)c3c2)c1`, which EC50 [1] is on record?
**A.** 1.58 nM

**Q.** And the pCC50 [2]?
**A.** 4.5

**Q.** What about the half-life [3] of the same compound?
**A.** 84.9 h

**Q.** For `Cc1cccc(NCc2ccc3nc(NCCCN4CCOCC4)n(Cc4nc(C)ccc4O)c3c2)c1`, which EC50 [1] is on record?
**A.** 2.51 nM

**Q.** And the pCC50 [2]?
**A.** 4.9

**Q.** Which EC50 [1] does the source give for `Cc1cccc(/C=C/c2ccc3nc(NC4CCN(C)CC4)n(Cc4nc(C)ccc4O)c3c2)c1` here?
**A.** 501 nM

**Q.** And the pCC50 [2]?
**A.** 5.6

**Q.** With `Cc1ccc(O)c(Cn2c(NC3CCN(C)CC3)nc3ccc(CNc4ccccc4)cc32)n1` as the compound, how does the EC50 [1] read?
**A.** 15.8 nM

**Q.** What about the pCC50 [2] of the same compound?
**A.** 4.5

**Q.** Which EC50 [1] does the source give for `Cc1ccc(O)c(Cn2c(NC3CCN(CC(N)C(C)C)CC3)nc3c(C)ccnc32)n1` (configuration not stated) here?
**A.** 0.1 nM

**Q.** And the pCC50 [2]?
**A.** 4.3

**Q.** Which EC50 [1] does the source give for `Cc1ccc(O)c(Cn2c(NCCCN3CCOCC3)nc3ccc(CN(CCO)c4ccccc4)cc32)n1` here?
**A.** 3.16 nM

**Q.** And the pCC50 [2]?
**A.** 4.3

**Q.** For `Cc1cccc(SCc2ccc3nc(NC4CCN(C)CC4)n(Cc4nc(C)ccc4O)c3c2)c1`, which EC50 [1] is on record?
**A.** 251 nM

**Q.** And the pCC50 [2]?
**A.** 4.4

**Q.** Which results are given for `Cc1cc(C)cc(NCc2ccc3nc(NCCCN4CCOCC4)n(Cc4nc(C)ccc4O)c3c2)c1`?
**A.** EC50 [1]: 1 nM; pCC50 [2]: 5; half-life [3]: 13.7 h

**Q.** For `CCCCNc1nc2ccc(CNc3cc(C)cc(C)c3)cc2n1Cc1nc(C)ccc1O`, which EC50 [1] is on record?
**A.** > 100000 nM

**Q.** What about the pCC50 [2] of the same compound?
**A.** 5.1

**Q.** Which EC50 [1] does the source give for `Cc1cccc(/C=C/c2ccc3nc(NC4CCN(CCN)CC4)n(Cc4nc(C)ccc4O)c3c2)c1` here?
**A.** 3.16 nM

**Q.** What about the pCC50 [2] of the same compound?
**A.** 5.1

**Q.** With `Cc1ccc(O)c(Cn2c(NCCCN3CCOCC3)nc3ccc(CNc4ccccc4CCO)cc32)n1` as the compound, how does the EC50 [1] read?
**A.** 0.794 nM

**Q.** And the pCC50 [2]?
**A.** 4.7

**Q.** And the half-life [3]?
**A.** 20.1 h
